What was measured:
[1] = molecular target: Vascular endothelial growth factor receptor 1 (Homo sapiens) (UniProt P17948); assay: Inhibition of recombinant human FLT1 (783 to end residues) assessed as residual activity at 1 uM using KKKSPGEYVNIEFG as substrate incubated for 40 mins by [gamma-33P]-ATP scintillation counting based radiometry assay relative to control
[2] = molecular target: Receptor tyrosine-protein kinase erbB-2 (Homo sapiens) (UniProt P04626); assay: Inhibition of recombinant human HER2 (676 to end residues) assessed as residual activity at 1 uM using poly(Glu, Tyr) 4:1 as substrate incubated for 40 mins by [gamma-33P]-ATP scintillation counting based radiometry assay relative to control
[3] = molecular target: Vascular endothelial growth factor receptor 2 (Homo sapiens) (UniProt P35968); assay: Inhibition of recombinant human KDR (790 to end residues) assessed as residual activity at 1 uM using myelin basic protein as substrate incubated for 40 mins by [gamma-33P]-ATP scintillation counting based radiometry assay relative to control
[4] = molecular target: Epidermal growth factor receptor (Homo sapiens) (UniProt P00533); assay: Inhibition of recombinant human EGFR (696 to end residues) assessed as residual activity at 1 uM using poly(Glu, Tyr) 4:1 as substrate incubated for 40 mins by [gamma-33P]-ATP scintillation counting based radiometry assay relative to control
[5] = molecular target: T1, Serine/threonine-protein kinase TNNI3K (Homo sapiens) (UniProt Q59H18); assay: Inhibition of TNNI3K (unknown origin) assessed as residual activity at 1 uM using biotinylated CTnI as substrate by HTRF analysis relative to control
T1 sequence (whole entry): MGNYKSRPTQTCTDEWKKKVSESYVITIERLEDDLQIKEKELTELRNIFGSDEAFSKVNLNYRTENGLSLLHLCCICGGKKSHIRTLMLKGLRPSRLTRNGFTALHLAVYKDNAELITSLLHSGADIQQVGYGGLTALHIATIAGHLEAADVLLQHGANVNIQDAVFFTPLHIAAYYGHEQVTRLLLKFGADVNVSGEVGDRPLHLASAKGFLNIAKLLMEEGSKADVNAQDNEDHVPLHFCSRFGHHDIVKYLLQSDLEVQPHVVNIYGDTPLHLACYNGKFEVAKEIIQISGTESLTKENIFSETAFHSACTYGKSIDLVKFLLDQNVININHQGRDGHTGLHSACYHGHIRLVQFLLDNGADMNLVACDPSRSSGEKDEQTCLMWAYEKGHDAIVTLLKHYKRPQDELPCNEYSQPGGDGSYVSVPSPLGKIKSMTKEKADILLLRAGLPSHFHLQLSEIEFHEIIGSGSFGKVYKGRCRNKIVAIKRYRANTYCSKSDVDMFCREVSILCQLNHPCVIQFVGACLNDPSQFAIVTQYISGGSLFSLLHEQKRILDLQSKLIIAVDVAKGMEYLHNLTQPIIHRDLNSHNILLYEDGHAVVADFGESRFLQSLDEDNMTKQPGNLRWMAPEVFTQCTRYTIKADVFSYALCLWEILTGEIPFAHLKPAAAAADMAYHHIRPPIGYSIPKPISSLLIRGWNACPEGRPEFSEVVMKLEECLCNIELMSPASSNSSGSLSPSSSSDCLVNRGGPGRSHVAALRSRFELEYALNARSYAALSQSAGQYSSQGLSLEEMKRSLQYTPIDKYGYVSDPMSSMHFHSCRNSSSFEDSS
Summary of the method: (§1)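 TNNI3K was assayed by HTRF using a GST-tagged TNNI3K kinase domain and a biotinylated cardiac troponin I substrate peptide, followed by the two HTRF detection reagents. Compounds were screened at 1.0 µM, then IC50s were determined.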

H9c2 [6] = assay: Cytoprotective activity against OGD-induced cell death in rat H9c2 cells assessed as cell viability at 1 uM incubated for 24 hrs by MTT assay (reference value: 42.08 to 49.11 %); format: functional; details: read-out: Activity
H9c2 [7] = assay: Cytoprotective activity against OGD-induced cell death in rat H9c2 cells assessed as cell viability at 10 uM incubated for 24 hrs by MTT assay (reference value: 42.08 to 49.11 %); format: functional; details: read-out: Activity
[8] = molecular target: T2, Serine/threonine-protein kinase TNNI3K (Homo sapiens, UniProt Q59H18); assay: Inhibition of TNNI3K (unknown origin) using biotinylated CTnI as substrate by HTRF analysis; summary of the method: as §1
T2 sequence (Q59H18 whole entry): T1 sequence (whole entry)

Vascular endothelial growth factor receptor 1 (Homo sapiens), sequence (P17948 whole entry): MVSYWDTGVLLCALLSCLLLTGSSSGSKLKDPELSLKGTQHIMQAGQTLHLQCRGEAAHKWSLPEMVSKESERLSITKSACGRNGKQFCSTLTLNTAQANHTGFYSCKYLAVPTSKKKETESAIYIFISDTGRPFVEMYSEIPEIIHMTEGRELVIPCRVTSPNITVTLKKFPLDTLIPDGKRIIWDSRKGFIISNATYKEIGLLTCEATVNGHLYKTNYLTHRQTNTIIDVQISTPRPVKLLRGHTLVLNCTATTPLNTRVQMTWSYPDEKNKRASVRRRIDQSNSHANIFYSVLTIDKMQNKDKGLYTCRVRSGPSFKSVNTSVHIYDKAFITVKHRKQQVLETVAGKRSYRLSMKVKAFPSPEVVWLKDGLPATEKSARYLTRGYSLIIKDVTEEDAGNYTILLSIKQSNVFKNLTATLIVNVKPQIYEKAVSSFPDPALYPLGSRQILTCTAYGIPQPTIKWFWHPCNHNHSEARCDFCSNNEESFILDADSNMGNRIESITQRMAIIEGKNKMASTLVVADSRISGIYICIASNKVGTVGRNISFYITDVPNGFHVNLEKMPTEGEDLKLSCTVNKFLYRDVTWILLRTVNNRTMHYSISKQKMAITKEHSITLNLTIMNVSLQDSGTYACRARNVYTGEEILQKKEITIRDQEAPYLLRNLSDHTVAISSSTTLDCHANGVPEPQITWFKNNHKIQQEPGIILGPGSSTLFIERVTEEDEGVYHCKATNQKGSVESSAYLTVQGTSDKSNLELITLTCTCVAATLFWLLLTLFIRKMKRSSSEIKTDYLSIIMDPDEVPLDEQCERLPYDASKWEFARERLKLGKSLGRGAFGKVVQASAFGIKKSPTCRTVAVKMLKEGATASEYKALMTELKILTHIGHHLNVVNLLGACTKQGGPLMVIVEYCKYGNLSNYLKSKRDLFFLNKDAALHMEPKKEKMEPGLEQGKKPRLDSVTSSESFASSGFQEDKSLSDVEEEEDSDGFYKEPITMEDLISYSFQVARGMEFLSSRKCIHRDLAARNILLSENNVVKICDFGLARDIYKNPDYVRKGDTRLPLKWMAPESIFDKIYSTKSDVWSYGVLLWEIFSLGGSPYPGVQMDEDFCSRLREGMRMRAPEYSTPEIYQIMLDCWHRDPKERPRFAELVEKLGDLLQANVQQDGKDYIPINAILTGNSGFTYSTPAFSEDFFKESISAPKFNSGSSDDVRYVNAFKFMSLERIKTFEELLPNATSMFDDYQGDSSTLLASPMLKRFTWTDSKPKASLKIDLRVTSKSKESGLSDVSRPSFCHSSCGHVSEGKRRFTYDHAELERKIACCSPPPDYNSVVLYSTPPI
Vascular endothelial growth factor receptor 2 (Homo sapiens), sequence (P35968 whole entry): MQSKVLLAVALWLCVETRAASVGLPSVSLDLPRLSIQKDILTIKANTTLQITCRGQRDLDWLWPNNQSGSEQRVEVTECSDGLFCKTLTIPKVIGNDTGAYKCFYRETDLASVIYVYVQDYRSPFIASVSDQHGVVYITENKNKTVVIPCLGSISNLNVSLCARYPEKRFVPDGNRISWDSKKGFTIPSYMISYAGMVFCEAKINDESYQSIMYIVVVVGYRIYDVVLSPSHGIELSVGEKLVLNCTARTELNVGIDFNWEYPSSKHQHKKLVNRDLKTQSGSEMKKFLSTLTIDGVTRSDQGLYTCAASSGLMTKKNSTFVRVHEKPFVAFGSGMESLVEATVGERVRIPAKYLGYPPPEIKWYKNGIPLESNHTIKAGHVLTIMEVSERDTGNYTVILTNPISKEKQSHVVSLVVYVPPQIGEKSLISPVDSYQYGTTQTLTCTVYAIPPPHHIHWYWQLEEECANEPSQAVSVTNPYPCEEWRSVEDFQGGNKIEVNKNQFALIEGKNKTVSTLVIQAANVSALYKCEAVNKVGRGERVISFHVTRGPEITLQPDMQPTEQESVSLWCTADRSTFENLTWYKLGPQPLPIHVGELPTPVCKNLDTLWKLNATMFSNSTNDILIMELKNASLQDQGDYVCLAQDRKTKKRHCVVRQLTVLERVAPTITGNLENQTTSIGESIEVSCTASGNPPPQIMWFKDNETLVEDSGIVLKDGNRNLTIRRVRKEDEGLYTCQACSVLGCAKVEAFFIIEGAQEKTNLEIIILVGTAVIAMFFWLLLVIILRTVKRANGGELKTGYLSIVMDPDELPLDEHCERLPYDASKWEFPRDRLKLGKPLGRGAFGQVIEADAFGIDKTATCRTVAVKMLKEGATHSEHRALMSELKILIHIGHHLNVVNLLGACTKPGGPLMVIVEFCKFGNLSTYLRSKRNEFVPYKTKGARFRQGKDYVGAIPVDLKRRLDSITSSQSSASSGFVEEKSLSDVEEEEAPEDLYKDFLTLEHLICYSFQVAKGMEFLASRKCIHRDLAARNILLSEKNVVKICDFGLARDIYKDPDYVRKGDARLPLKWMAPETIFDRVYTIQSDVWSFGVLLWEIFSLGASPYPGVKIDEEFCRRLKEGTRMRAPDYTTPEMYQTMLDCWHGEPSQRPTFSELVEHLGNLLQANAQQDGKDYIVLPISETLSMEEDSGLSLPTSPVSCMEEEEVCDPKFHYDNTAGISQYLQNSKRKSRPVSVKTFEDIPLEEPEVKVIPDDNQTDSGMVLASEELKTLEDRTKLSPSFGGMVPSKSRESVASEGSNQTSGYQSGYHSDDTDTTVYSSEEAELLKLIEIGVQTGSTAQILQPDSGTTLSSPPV
Epidermal growth factor receptor (Homo sapiens), sequence (P00533 whole entry): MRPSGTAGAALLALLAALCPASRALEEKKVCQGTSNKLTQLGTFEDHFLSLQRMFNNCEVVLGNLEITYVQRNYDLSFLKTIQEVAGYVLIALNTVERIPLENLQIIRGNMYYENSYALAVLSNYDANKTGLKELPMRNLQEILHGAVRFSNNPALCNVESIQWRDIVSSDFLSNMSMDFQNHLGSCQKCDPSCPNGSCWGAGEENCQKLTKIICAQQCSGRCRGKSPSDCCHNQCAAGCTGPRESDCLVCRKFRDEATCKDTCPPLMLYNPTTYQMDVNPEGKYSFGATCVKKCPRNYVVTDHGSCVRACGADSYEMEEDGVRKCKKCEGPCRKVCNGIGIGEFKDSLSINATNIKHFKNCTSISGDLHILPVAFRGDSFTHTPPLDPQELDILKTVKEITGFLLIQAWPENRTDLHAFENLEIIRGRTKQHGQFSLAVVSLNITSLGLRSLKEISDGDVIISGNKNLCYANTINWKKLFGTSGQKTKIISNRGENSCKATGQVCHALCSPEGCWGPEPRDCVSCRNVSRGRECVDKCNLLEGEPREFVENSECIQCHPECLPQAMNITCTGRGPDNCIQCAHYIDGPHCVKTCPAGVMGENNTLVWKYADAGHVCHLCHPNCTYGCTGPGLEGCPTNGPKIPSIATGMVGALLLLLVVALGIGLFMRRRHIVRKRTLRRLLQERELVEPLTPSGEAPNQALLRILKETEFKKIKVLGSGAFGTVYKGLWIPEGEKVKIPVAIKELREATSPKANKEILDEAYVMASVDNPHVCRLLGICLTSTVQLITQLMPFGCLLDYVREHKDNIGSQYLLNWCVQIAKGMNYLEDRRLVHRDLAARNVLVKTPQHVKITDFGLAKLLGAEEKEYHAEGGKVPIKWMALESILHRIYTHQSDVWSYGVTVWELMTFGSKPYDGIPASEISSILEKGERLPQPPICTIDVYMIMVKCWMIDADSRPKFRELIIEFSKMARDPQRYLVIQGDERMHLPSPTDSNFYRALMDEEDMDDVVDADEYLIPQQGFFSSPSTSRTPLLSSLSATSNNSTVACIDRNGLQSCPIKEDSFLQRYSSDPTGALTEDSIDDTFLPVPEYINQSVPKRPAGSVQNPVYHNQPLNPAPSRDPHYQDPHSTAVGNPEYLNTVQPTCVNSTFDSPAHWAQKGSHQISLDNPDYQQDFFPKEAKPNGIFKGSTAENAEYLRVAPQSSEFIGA

Row | Compound | Activity [1] | Activity [2] | Activity [3] | Activity [4] | Activity [5] | IC50 [8] | viability at 1 µM (H9c2 [6]) | viability at 10 µM (H9c2 [7])
1 | CN(C)c1ccc(Nc2ncnc3sc4c(c23)CCN(C(=O)c2cnccn2)C4)cc1NC(=O)c1cccs1 | 98% | 113% | 80% | 80% | 44% | – | – | –
2 | CN(C)c1ccc(Nc2ncnc3sc4c(c23)CCN(C(=O)c2cccnc2)C4)cc1NC(=O)c1ccco1 | 89% | 101% | 93% | 110% | 41% | – | – | –
3 | CCC(=O)Nc1cc(Nc2ncnc3sc4c(c23)CCN(c2ncccn2)C4)ccc1N(C)C | 106% | 99% | 80% | 102% | 59% | – | – | –
4 | CCC(=O)Nc1cc(Nc2ncnc3sc4c(c23)CCN(C)C4)ccc1N(C)C | 95% | 109% | 82% | 99% | 49% | – | – | –
5 | Cc1ccc(C(=O)Nc2cc(Nc3ncnc4sc5c(c34)CCN(C)C5)ccc2N(C)C)cc1 | 97% | 92% | 83% | 108% | 71% | – | – | –
6 | CN(C)c1ccc(Nc2ncnc3sc4c(c23)CCN(C(=O)c2ncccn2)C4)cc1NC(=O)c1ccco1 | 101% | 98% | 81% | 82% | 54% | – | – | –
7 | CCC(=O)Nc1cc(Nc2ncnc3sc4c(c23)CCN(CCCN2CCOCC2)C4)ccc1N(C)C | 90% | 108% | 86% | 105% | 37% | 480 nM | 62.4% | 82.2%
8 | CN1CCc2c(sc3ncnc(Nc4ccc(N(C)C)c(NC(=O)c5ccco5)c4)c23)C1 | 105% | 95% | 89% | 93% | 37% | 560 nM | 59.6% | 85.6%
9 | CN(C)c1ccc(Nc2ncnc3sc4c(c23)CCN(C(=O)c2ccncc2)C4)cc1NC(=O)c1cccs1 | 85% | 110% | 82% | 85% | 36% | – | – | –
10 | CN(C)c1ccc(Nc2ncnc3sc4c(c23)CCN(C(=O)c2cnccn2)C4)cc1NC(=O)c1ccco1 | 98% | 96% | 90% | 89% | 43% | – | – | –
11 | CCC(=O)Nc1cc(Nc2ncnc3sc4c(c23)CCN(CC)C4)ccc1N(C)C | 109% | 90% | 80% | 93% | 53% | – | – | –
12 | CCC(=O)Nc1cc(Nc2ncnc3sc4c(c23)CCN(Cc2ccccc2)C4)ccc1N(C)C | 106% | 94% | 85% | 91% | 48% | – | – | –
13 | CN1CCN(CCCN2CCc3c(sc4ncnc(Nc5ccc(N(C)C)c(NC(=O)c6cccs6)c5)c34)C2)CC1 | 98% | 103% | 93% | 86% | 38% | 330 nM | 69.1% | 81.8%
14 | CN(C)c1ccc(Nc2ncnc3sc4c(c23)CCN(C(=O)c2ncccn2)C4)cc1NC(=O)c1cccs1 | 104% | 112% | 86% | 92% | 49% | – | – | –
15 | CN1CCc2c(sc3ncnc(Nc4ccc(N(C)C)c(NC(=O)c5cccc6ccccc56)c4)c23)C1 | 101% | 96% | 87% | 98% | 77% | – | – | –
16 | CN(C)c1ccc(Nc2ncnc3sc4c(c23)CCN(C(=O)c2cccnc2)C4)cc1NC(=O)c1cccs1 | 81% | 93% | 69% | 94% | 45% | – | – | –
17 | CCC(=O)Nc1cc(Nc2ncnc3sc4c(c23)CCN(C(=O)c2ccc(C(F)(F)F)cc2)C4)ccc1N(C)C | 109% | 103% | 95% | 107% | 41% | – | – | –
18 | CN(C)c1ccc(Nc2ncnc3sc4c(c23)CCN(C(=O)c2ccncc2)C4)cc1NC(=O)c1ccco1 | 109% | 116% | 92% | 107% | 35% | 980 nM | 49.1% | 70.7%

Now from value to compound, other results behind:

Row | Activity [1] | Activity [2] | Activity [3] | Activity [4] | Activity [5] | IC50 [8] | Compound | viability at 1 µM (H9c2 [6]) | viability at 10 µM (H9c2 [7])
19 | 105% | 97% | 84% | 105% | 46% | – | CN1CCc2c(sc3ncnc(Nc4ccc(N(C)C)c(NC(=O)c5ccncc5)c4)c23)C1 | – | –
20 | 96% | 92% | 95% | 108% | 78% | – | Cc1ccc(C(=O)Nc2cc(Nc3ncnc4sc5c(c34)CCNC5)ccc2N(C)C)cc1 | – | –
21 | 87% | 99% | 73% | 99% | 40% | – | CN(C)c1ccc(Nc2ncnc3sc4c(c23)CCN(C(=O)c2ccccn2)C4)cc1NC(=O)c1cccs1 | – | –
22 | 101% | 106% | 95% | 93% | 38% | 780 nM | CN(C)c1ccc(Nc2ncnc3sc4c(c23)CCNC4)cc1NC(=O)c1cccs1 | 56.9% | 75.9%
23 | 107% | 102% | 92% | 97% | 46% | – | CCC(=O)Nc1cc(Nc2ncnc3sc4c(c23)CCNC4)ccc1N(C)C | – | –
24 | 104% | 107% | 90% | 108% | 45% | – | CN(C)c1ccc(Nc2ncnc3sc4c(c23)CCNC4)cc1NC(=O)c1cccnc1 | – | –
25 | 103% | 109% | 92% | 90% | 39% | 960 nM | CN(C)c1ccc(Nc2ncnc3sc4c(c23)CCNC4)cc1NC(=O)c1ccncc1 | 53% | 68.1%
26 | 108% | 103% | 89% | 104% | 40% | – | CN1CCc2c(sc3ncnc(Nc4ccc(N(C)C)c(NC(=O)c5cccs5)c4)c23)C1 | – | –
27 | 86% | 89% | 77% | 104% | 39% | 820 nM | CN(C)c1ccc(Nc2ncnc3sc4c(c23)CCN(C(=O)c2ccccn2)C4)cc1NC(=O)c1ccco1 | 54.3% | 70.9%
28 | 103% | 93% | 94% | 105% | 47% | – | CN1CCc2c(sc3ncnc(Nc4ccc(N(C)C)c(NC(=O)c5cccnc5)c4)c23)C1 | – | –
29 | 96% | 98% | 95% | 103% | 42% | – | CN(C)c1ccc(Nc2ncnc3sc4c(c23)CCNC4)cc1NC(=O)c1ccccn1 | – | –
30 | 105% | 90% | 88% | 110% | 71% | – | CN(C)c1ccc(Nc2ncnc3sc4c(c23)CCNC4)cc1NC(=O)c1cccc2ccccc12 | – | –
31 | 94% | 103% | 89% | 100% | 55% | – | CN1CCc2c(sc3ncnc(Nc4ccc(N(C)C)c(NC(=O)c5ccccn5)c4)c23)C1 | – | –

Reference: ChEMBL document CHEMBL4765301, “Discovery of novel TNNI3K inhibitor suppresses pyroptosis and apoptosis in murine myocardial infarction injury” (Eur J Med Chem, 2020)
